Source: ChEMBL document CHEMBL1129423, “Hypoglycemic activity of a series of alpha-alkylthio and alpha-alkoxy carboxylic acids related to ciglitazone” (J Med Chem, 1996)
Calls of active or inactive are those of the source. No cut-off for these calls is given here.

Key:
Mus musculus [1] = assay: In vivo hypoglycemic activity expressed as percent glucose normalization in db/db mice at 5 mg/Kg; Not tested; type: functional
Mus musculus [2] = assay: In vivo hypoglycemic activity expressed as percent glucose normalization in db/db mice at 1 mg/Kg; type: functional
Mus musculus [3] = assay: In vivo hypoglycemic activity expressed as percent glucose normalization in db/db mice at 0.01 mg/Kg; type: functional
Mus musculus [4] = assay: In vivo hypoglycemic activity expressed as percent glucose normalization in db/db mice at 0.1 mg/Kg; type: functional
Mus musculus [5] = assay: In vivo hypoglycemic activity expressed as percent glucose normalization in db/db mice at 0.25 mg/Kg; type: functional
Mus musculus [6] = assay: In vivo hypoglycemic activity expressed as percent glucose normalization in db/db mice at 0.1 mg/Kg; Inactive; type: functional, organism-based
Mus musculus [7] = assay: In vivo hypoglycemic activity expressed as percent glucose normalization in db/db mice at 0.5 mg/Kg; type: functional
Mus musculus [8] = assay: In vivo hypoglycemic activity expressed as percent glucose normalization in db/db mice at 5 mg/Kg; type: functional
Mus musculus [9] = assay: In vivo hypoglycemic activity expressed as percent glucose normalization in db/db mice at 0.05 mg/Kg; type: functional
Mus musculus [10] = assay: In vivo hypoglycemic activity expressed as percent glucose normalization in ob/ob mice at 0.01 mg/Kg; type: functional
Procedure, shortened: (§1)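 ob/ob mice received oral gavage once daily for 4 days in 0.25% (w/v) methylcellulose in water. Retro-orbital blood was taken before treatment and 24 h after the fourth dose. Glucose was measured by the hexokinase UV method. Results are % glucose normalization relative to vehicle (0%) and englitazone 100 mg/kg (100%), with significance at p<0.05.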

Mus musculus [11] = assay: In vivo hypoglycemic activity expressed as percent glucose normalization in ob/ob mice at 1 mg/Kg; type: functional; procedure, shortened: as §1
Mus musculus [12] = assay: In vivo hypoglycemic activity expressed as percent glucose normalization in ob/ob mice at 0.1 mg/Kg; type: functional; procedure, shortened: as §1
Mus musculus [13] = assay: In vivo hypoglycemic activity expressed as percent glucose normalization in db/db mice at 2.5 mg/Kg; type: functional
Mus musculus [14] = assay: In vivo hypoglycemic activity expressed as percent glucose normalization in db/db mice at 0.05 mg/Kg; Inactive; type: functional, organism-based
Mus musculus [15] = assay: In vivo hypoglycemic activity expressed as percent glucose normalization in ob/ob mice at 0.01 mg/Kg; Inactive; type: functional, organism-based; procedure, shortened: as §1

## CCOC(C(=O)O)c1ccc2oc(Cc3nc(-c4ccccc4)oc3C)cc2c1 (stereo not drawn)
Mus musculus [1]
  Glucose normalisation: 9%

## CCO[C@H](Cc1ccc2oc(Cc3nc(-c4ccccc4)oc3C)cc2c1)C(=O)O
Mus musculus [2]
  Glucose normalisation: 74%
Mus musculus [3]
  Glucose normalisation: 16%
Mus musculus [4]
  Glucose normalisation: 19%

## Cc1oc(-c2ccccc2)nc1Cc1cc2cc(CC(SCc3ccccc3)C(=O)O)ccc2o1 (stereo not drawn)
Mus musculus [2]
  Glucose normalisation: 88%
Mus musculus [5]
  Glucose normalisation: 72%
Mus musculus [6]
  Glucose normalisation: inactive
Mus musculus [7]
  Glucose normalisation: 93%
Mus musculus [8]
  Glucose normalisation: 100%

## CCOC(CCc1ccc2oc(Cc3nc(-c4ccccc4)oc3C)cc2c1)C(=O)O (stereo not drawn)
Mus musculus [2]
  Glucose normalisation: 90%
Mus musculus [5]
  Glucose normalisation: 13%
Mus musculus [7]
  Glucose normalisation: 75%
Mus musculus [8]
  Glucose normalisation: 100%

## COC(Cc1ccc2oc(Cc3nc(-c4ccccc4)oc3C)cc2c1)C(=O)O (stereo not drawn)
Mus musculus [2]
  Glucose normalisation: 100%
Mus musculus [9]
  Glucose normalisation: 82%
Mus musculus [3]
  Glucose normalisation: 44%
Mus musculus [4]
  Glucose normalisation: 83%
Mus musculus [8]
  Glucose normalisation: 94%

## CCOC(Cc1ccc2oc(Cc3nc(-c4ccco4)oc3C)cc2c1)C(=O)O (stereo not drawn)
Mus musculus [2]
  Glucose normalisation: 100%
Mus musculus [3]
  Glucose normalisation: 63%
Mus musculus [4]
  Glucose normalisation: 100%

## C=CCOC(Cc1ccc2oc(Cc3nc(-c4ccccc4)oc3C)cc2c1)C(=O)O (stereo not drawn)
Mus musculus [2]
  Glucose normalisation: 85%
Mus musculus [9]
  Glucose normalisation: 91%
Mus musculus [3]
  Glucose normalisation: 27%
Mus musculus [4]
  Glucose normalisation: 85%
Mus musculus [8]
  Glucose normalisation: 92%

## CSC(Cc1ccc2oc(Cc3nc(-c4ccccc4)oc3C)cc2c1)C(=O)O (stereo not drawn)
Mus musculus [2]
  Glucose normalisation: 89%
Mus musculus [5]
  Glucose normalisation: 16%
Mus musculus [7]
  Glucose normalisation: 100%
Mus musculus [4]
  Glucose normalisation: 26%

## Cc1oc(-c2ccccc2)nc1Cc1cc2cc(CC(OCc3ccccc3)C(=O)O)ccc2o1 (stereo not drawn)
Mus musculus [9]
  Glucose normalisation: 100%
Mus musculus [3]
  Glucose normalisation: 74%
Mus musculus [4]
  Glucose normalisation: 100%

## C#CCOC(Cc1ccc2oc(Cc3nc(-c4ccccc4)oc3C)cc2c1)C(=O)O (stereo not drawn)
Mus musculus [2]
  Glucose normalisation: 74%
Mus musculus [8]
  Glucose normalisation: 100%

## CCOC(Cc1ccc2oc(Cc3nc(-c4ccccc4)oc3C)cc2c1)C(=O)O (stereo not drawn)
Mus musculus [9]
  Glucose normalisation: 97%
Mus musculus [5]
  Glucose normalisation: 100%
Mus musculus [3]
  Glucose normalisation: 69%
Mus musculus [4]
  Glucose normalisation: 100%
Mus musculus [8]
  Glucose normalisation: 100%

## Cc1cccc(-c2nc(Cc3cc4cc(CC5SC(=O)NC5=O)ccc4o3)c(C)o2)c1 (stereo not drawn)
Mus musculus [10]
  Glucose normalisation: 78%
Mus musculus [11]
  Glucose normalisation: 100%
Mus musculus [12]
  Glucose normalisation: 79%

## CCOC(Cc1ccc2oc(Cc3nc(-c4cccs4)oc3C)cc2c1)C(=O)O (stereo not drawn)
Mus musculus [2]
  Glucose normalisation: 100%
Mus musculus [9]
  Glucose normalisation: 100%
Mus musculus [3]
  Glucose normalisation: 98%
Mus musculus [4]
  Glucose normalisation: 100%

## CCSC(Cc1ccc2oc(Cc3nc(-c4ccccc4)oc3C)cc2c1)C(=O)O (stereo not drawn)
Mus musculus [2]
  Glucose normalisation: 60%
Mus musculus [5]
  Glucose normalisation: 3%
Mus musculus [7]
  Glucose normalisation: 80%
Mus musculus [8]
  Glucose normalisation: 86%

## Cc1oc(-c2ccccc2)nc1Cc1cc2cc(CC(OCCCO)C(=O)O)ccc2o1 (stereo not drawn)
Mus musculus [9]
  Glucose normalisation: 19%
Mus musculus [4]
  Glucose normalisation: 91%

## CCCS[C@@H](Cc1ccc2oc(Cc3nc(-c4ccccc4)oc3C)cc2c1)C(=O)O
Mus musculus [2]
  Glucose normalisation: 91%
Mus musculus [7]
  Glucose normalisation: 52%
Mus musculus [13]
  Glucose normalisation: 69%

## Cc1oc(-c2ccc(Cl)cc2)nc1Cc1cc2cc(CC3SC(=O)NC3=O)ccc2o1 (stereo not drawn)
Mus musculus [10]
  Glucose normalisation: 0%
Mus musculus [11]
  Glucose normalisation: 100%
Mus musculus [12]
  Glucose normalisation: 100%

## CCCSC(Cc1ccc2oc(Cc3nc(-c4ccccc4)oc3C)cc2c1)C(=O)O (stereo not drawn)
Mus musculus [2]
  Glucose normalisation: 69%
Mus musculus [5]
  Glucose normalisation: 39%
Mus musculus [7]
  Glucose normalisation: 82%
Mus musculus [8]
  Glucose normalisation: 94%

## CCO[C@@H](Cc1ccc2oc(Cc3nc(-c4ccccc4)oc3C)cc2c1)C(=O)O
Mus musculus [3]
  Glucose normalisation: 78%
Mus musculus [4]
  Glucose normalisation: 100%

## Cc1oc(-c2ccccc2)nc1Cc1cc2cc(CC(Sc3ccccc3)C(=O)O)ccc2o1 (stereo not drawn)
Mus musculus [2]
  Glucose normalisation: 90%
Mus musculus [5]
  Glucose normalisation: 92%
Mus musculus [7]
  Glucose normalisation: 100%
Mus musculus [4]
  Glucose normalisation: 86%
Mus musculus [8]
  Glucose normalisation: 70%

## CCCOC(Cc1ccc2oc(Cc3nc(-c4ccccc4)oc3C)cc2c1)C(=O)O (stereo not drawn)
Mus musculus [2]
  Glucose normalisation: 100%
Mus musculus [9]
  Glucose normalisation: 76%
Mus musculus [3]
  Glucose normalisation: 43%
Mus musculus [4]
  Glucose normalisation: 100%
Mus musculus [8]
  Glucose normalisation: 100%

## Cc1oc(-c2ccccc2)nc1Cc1cc2cc(CC3SC(=O)NC3=O)ccc2o1 (stereo not drawn)
Mus musculus [10]
  Glucose normalisation: 76%
Mus musculus [12]
  Glucose normalisation: 93%

## CCOC(Cc1ccc2oc(Cc3nc(-c4ccc(OC)cc4)oc3C)cc2c1)C(=O)O (stereo not drawn)
Mus musculus [2]
  Glucose normalisation: 100%
Mus musculus [14]
  Glucose normalisation: inactive
Mus musculus [3]
  Glucose normalisation: 46%
Mus musculus [4]
  Glucose normalisation: 100%

## Cc1oc(C2CCCCC2)nc1Cc1cc2cc(CC3SC(=O)NC3=O)ccc2o1 (stereo not drawn)
Mus musculus [15]
  Glucose normalisation: inactive
Mus musculus [11]
  Glucose normalisation: 100%
Mus musculus [12]
  Glucose normalisation: 90%

## Cc1ccccc1-c1nc(Cc2cc3cc(CC4SC(=O)NC4=O)ccc3o2)c(C)o1 (stereo not drawn)
Mus musculus [10]
  Glucose normalisation: 11%
Mus musculus [11]
  Glucose normalisation: 100%
Mus musculus [12]
  Glucose normalisation: 91%

## CCCCCCCCSC(Cc1ccc2oc(Cc3nc(-c4ccccc4)oc3C)cc2c1)C(=O)O (stereo not drawn)
Mus musculus [2]
  Glucose normalisation: 75%
Mus musculus [5]
  Glucose normalisation: 99%
Mus musculus [7]
  Glucose normalisation: 100%
Mus musculus [4]
  Glucose normalisation: 14%
Mus musculus [8]
  Glucose normalisation: 96%

## CCCS[C@H](Cc1ccc2oc(Cc3nc(-c4ccccc4)oc3C)cc2c1)C(=O)O
Mus musculus [2]
  Glucose normalisation: 56%
Mus musculus [7]
  Glucose normalisation: 45%
Mus musculus [13]
  Glucose normalisation: 75%

## Cc1oc(-c2cccc(F)c2)nc1Cc1cc2cc(CC3SC(=O)NC3=O)ccc2o1 (stereo not drawn)
Mus musculus [10]
  Glucose normalisation: 12%
Mus musculus [11]
  Glucose normalisation: 100%
Mus musculus [12]
  Glucose normalisation: 88%
